The values below come from ChEMBL document CHEMBL1667766, “Synthesis of elastin based peptides conjugated to benzisoxazole as a new class of potent antimicrobials--A novel approach to enhance biocompatibility” (2011).

Holding throughout (type): functional
The test system of test [1] is Aspergillus flavus. Description: Antifungal activity against Aspergillus flavus after 72 hrs by microdilution method. For orientation: Dilution methods test growth across graded concentrations, often in twofold steps.
For test [2], the system named is Aspergillus flavus. The test is described as follows: Antifungal activity against Aspergillus flavus after 24 hrs by agar well diffusion method. The method in brief: (§1)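 Fungi subcultured in 25 mL nutrient broth for one day to give inoculum, then spread on solidified Sabouraud agar. Wells punched with a 6 mm cork borer and filled with 0.1 mL test solution in DMSO, prepared from a 1 mg/mL stock. Bavistin as reference, DMSO as negative control. Read-out is inhibition zone diameter (mm).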
For orientation: In agar diffusion tests the substance spreads into inoculated agar from a disc or well.

Test [3] has as its system Aspergillus niger. The test is described as follows: Antifungal activity against Aspergillus niger after 72 hrs by microdilution method.
For test [4], the system named is Klebsiella pneumoniae. Description: Antimicrobial activity against Klebsiella pneumoniae after 72 hrs by microdilution method.
For test [5], the system named is Fusarium oxysporum. The test is described as follows: Antifungal activity against Fusarium oxysporum after 24 hrs by agar well diffusion method. The method in brief:
as §1

Test [6] has as its system Xanthomonas oryzae. Description: Antimicrobial activity against Xanthomonas oryzae after 72 hrs by microdilution method.
Test [7] relates to Escherichia coli. The test is described as follows: Antimicrobial activity against Escherichia coli after 24 hrs by agar well diffusion method. A digest of the protocol:
(§2)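 Bacteria grown in nutrient broth at 37 °C for 24 h, subcultured in 25 mL broth at room temperature, then spread on nutrient agar. Wells (6 mm cork borer) filled with 0.1 mL test solution in DMSO, prepared from a 1 mg/mL stock. Amoxicillin as reference, DMSO as negative control. Plates kept 24 h at 37 °C; inhibition zone measured in mm.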

For test [8], the system named is Staphylococcus. The test is described as follows: Antimicrobial activity against coagulase positive Staphylococcus after 24 hrs by agar well diffusion method. A digest of the protocol: as §2
In test [9] the test system is Staphylococcus. The test is described as follows: Antimicrobial activity against coagulase positive Staphylococcus after 72 hrs by microdilution method.
Test [10] deals with Klebsiella pneumoniae. The test is described as follows: Antimicrobial activity against Klebsiella pneumoniae after 24 hrs by agar well diffusion method. The method in brief:
as §2

The subject of test [11] is Escherichia coli. Description: Antimicrobial activity against Escherichia coli after 72 hrs by microdilution method.
In test [12] the test system is Fusarium oxysporum. Description: Antifungal activity against Fusarium oxysporum after 72 hrs by microdilution method.
Test [13] relates to Aspergillus niger. Description: Antifungal activity against Aspergillus niger after 24 hrs by agar well diffusion method. A digest of the protocol: as §1
Test [14] relates to Xanthomonas oryzae. Description: Antimicrobial activity against Xanthomonas oryzae after 24 hrs by agar well diffusion method.

Converted amounts (≈) assume the structure as drawn. *1 amine or outer side, *2 acyl side, *3 side chain or, on linkers, in order; H or OH if unused. Where a SMILES comes first, the peptide text is derived from it. [ ]: non-standard residue; d: D form. The star is where a group is joined. X2 = CC(C)[C@H](N[*:1])C(=O)NC(=O)[*:2]; X1 = Fc1ccc2c(C3CCN(*)CC3)noc2c1; Boc = CC(C)(C)OC(=O)*

A word on the MIC: it is the smallest concentration in the dilution series that meets the test's criterion for growth inhibition. Read a low MIC as a more susceptible organism. For `N[C@@H](Cc1ccccc1)C(=O)N1CCC(c2noc3cc(F)ccc23)CC1.O=C(O)C(F)(F)F`, the MIC in test [1] was found to be 22 µg/mL; in test [3], 18 µg/mL; in test [4], 16 µg/mL; in test [6], 15 µg/mL; in test [9], 18 µg/mL; in test [11] it was 20 µg/mL. Also, the MIC in [12] was determined as 21 µg/mL. Moreover, the “inhibition zone (IZ)” value in [2] is on record as 11 mm; in [5], 14 mm; in test [7], 14 mm; in test [8], 9 mm; in test [10], 10 mm; in test [13] it was 16 mm. For the same molecule, the “inhibition zone (IZ)” value in [14] is 11 mm.
In the case of `N[C@@H](Cc1c[nH]c2ccccc12)C(=O)N1CCC(c2noc3cc(F)ccc23)CC1.O=C(O)C(F)(F)F`, the MIC in test [1] was found to be 41 µg/mL; in [3], 32 µg/mL; in test [4] it was 31 µg/mL; in test [6] it was 26 µg/mL; in [9], 36 µg/mL; in test [11] it was 38 µg/mL. The molecule also displayed an MIC in test [12] of 39 µg/mL. The “inhibition zone (IZ)” value in test [2] turned out to be 4 mm; in test [5], 7 mm; in test [7] it was 8 mm; in [8], 4 mm; in test [10], 5 mm; in [13], 11 mm. The “inhibition zone (IZ)” value in [14] turned out to be 6 mm.
On to `N[C@@H](Cc1ccc(O)cc1)C(=O)N1CCC(c2noc3cc(F)ccc23)CC1.O=C(O)C(F)(F)F`, for which the MIC is 43 µg/mL in test [1]; 34 µg/mL in test [3]; 34 µg/mL in [4]; 29 µg/mL in test [6]; 39 µg/mL in test [9]; 40 µg/mL in test [11]. The molecule also registered an MIC in [12] of 41 µg/mL. Also, the “inhibition zone (IZ)” value is given as 3 mm in test [2]; 6 mm in [5]; 7 mm in test [7]; 4 mm in test [8]; 4 mm in [10]; 10 mm in [13]. In [14], the “inhibition zone (IZ)” value was determined as 5 mm.
Regarding `CC[C@@H](C)[C@H](NC(=O)CNC(=O)CN)C(=O)N1CCC[C@H]1C(=O)N1CCC(c2noc3cc(F)ccc23)CC1.O=C(O)C(F)(F)F`, the minimal inhibitory concentration (MIC) in test [1] was 16 µg/mL; in test [3] it was 13 µg/mL; in test [4], 12 µg/mL; in test [6] it was 12 µg/mL; in [9] it was 14 µg/mL; in test [11], 15 µg/mL. Moreover, the MIC in test [12] is 17 µg/mL. For the same molecule, the “inhibition zone (IZ)” value in test [2] amounted to 14 mm; in [5], 18 mm; in [7], 20 mm; in [8], 12 mm; in test [10] it was 14 mm; in test [13] it was 22 mm. Moreover, the “inhibition zone (IZ)” value in [14] was determined as 15 mm.
In the case of `Fc1ccc2c(C3CCNCC3)noc2c1`, the MIC in test [1], in test [3], in [4], in [6], in [9] and in test [11] was > 50 µg/mL each time. Moreover, the MIC in test [12] was > 50 µg/mL. The “inhibition zone (IZ)” value came out at 2 mm in test [2]; 4 mm in test [5]; 3 mm in [7]; 3 mm in test [8]; 3 mm in test [10]; 3 mm in test [13]. Also, in [14], the “inhibition zone (IZ)” value is recorded as 4 mm.
With `CC(C)(C)OC(=O)NCC(=O)NCC(=O)N[C@@H](Cc1ccccc1)C(=O)N1CCC[C@H]1C(=O)O` (Boc-GGFP-OH), the MIC in [1], in test [3], in test [4], in test [6], in test [9] and in test [11] was > 50 µg/mL throughout. For the same molecule, the MIC in test [12] was > 50 µg/mL.
As to `CC(C)[C@H](NC(=O)CNC(=O)OC(C)(C)C)C(=O)NCC(=O)N[C@H](C(=O)N1CCC[C@H]1C(=O)O)C(C)C` (Boc-GVGVP-OH), the MIC in [1], in test [3], in test [4], in test [6], in test [9] and in test [11] was > 50 µg/mL throughout. In test [12], the MIC is > 50 µg/mL.
On to `CC(C)[C@H](NC(=O)CNC(=O)[C@@H]1CCCN1C(=O)[C@H](Cc1ccccc1)NC(=O)CNC(=O)[C@H](CCC(=O)O)NC(=O)CN)C(=O)NCC(=O)N[C@H](C(=O)N1CCC[C@H]1C(=O)NCC(=O)N[C@H](C(=O)NCC(=O)N[C@H](C(=O)N1CCC[C@H]1C(=O)NCC(=O)N[C@H](C(=O)NCC(=O)N[C@H](C(=O)N1CCC[C@H]1C(=O)NCC(=O)N[C@@H](Cc1ccccc1)C(=O)NCC(=O)N[C@@H](Cc1ccccc1)C(=O)N1CCC[C@H]1C(=O)NCC(=O)N[C@@H](Cc1ccccc1)C(=O)NCC(=O)N[C@@H](Cc1ccccc1)C(=O)N1CCC[C@H]1C(=O)N1CCC(c2noc3cc(F)ccc23)CC1)C(C)C)C(C)C)C(C)C)C(C)C)C(C)C.O=C(O)C(F)(F)F` (H-GEGFPGVGVPGVGVPGVGVPGFGFPGFGFP-X1), for which the MIC in [1] amounted to 3 µg/mL; in test [3], 3 µg/mL; in test [4], 9 µg/mL; in [6] it was 9 µg/mL; in [9] it was 11 µg/mL; in test [11] it was 10 µg/mL. Moreover, 4 µg/mL was the least that counted as inhibitory in test [12] (MIC). Further, the “inhibition zone (IZ)” value in [2] is recorded as 32 mm; in test [5] it was 31 mm; in test [7], 15 mm; in test [8], 20 mm; in [10], 17 mm; in test [13], 36 mm. Further, in [14], the “inhibition zone (IZ)” value was 18 mm.
In the case of `CC(C)[C@H](NC(=O)CNC(=O)[C@@H]1CCCN1C(=O)[C@H](Cc1ccccc1)NC(=O)CNC(=O)[C@H](Cc1ccccc1)NC(=O)CNC(=O)[C@@H]1CCCN1C(=O)[C@H](Cc1ccccc1)NC(=O)CNC(=O)[C@@H](NC(=O)CNC(=O)[C@@H]1CCCN1C(=O)[C@@H](NC(=O)NC(=O)[C@@H](NC(=O)CNC(=O)[C@@H]1CCCN1C(=O)[C@H](Cc1ccccc1)NC(=O)CNC(=O)[C@H](CCC(=O)O)NC(=O)CN)C(C)C)C(C)C)C(C)C)C(=O)NCC(=O)N[C@H](C(=O)N1CCC[C@H]1C(=O)NCC(=O)N[C@H](C(=O)NCC(=O)N[C@@H](Cc1ccccc1)C(=O)N1CCC[C@H]1C(=O)N1CCC(c2noc3cc(F)ccc23)CC1)C(C)C)C(C)C.O=C(O)C(F)(F)F` (H-GEGFPG[X2]VPGVGFPGFGFPGVGVPGVGFP-X1), the minimal inhibitory concentration (MIC) in test [1] came to 4 µg/mL; in [3], 4 µg/mL; in test [4], 10 µg/mL; in test [6] it was 10 µg/mL; in test [9], 13 µg/mL; in test [11], 12 µg/mL. This molecule also yielded an MIC in test [12] of 5 µg/mL. Moreover, the “inhibition zone (IZ)” value stood at 28 mm in [2]; 28 mm in [5]; 12 mm in [7]; 16 mm in test [8]; 11 mm in [10]; 34 mm in test [13]. Besides, the “inhibition zone (IZ)” value in [14] turned out to be 14 mm.
As for `NCC(=O)N[C@@H](Cc1ccccc1)C(=O)NCC(=O)N[C@@H](Cc1ccccc1)C(=O)N1CCC[C@H]1C(=O)N1CCC(c2noc3cc(F)ccc23)CC1.O=C(O)C(F)(F)F` (H-GFGFP-X1), the MIC in test [1] turned out to be 8 µg/mL; in [3], 6 µg/mL; in test [4], 6 µg/mL; in test [6] it was 9 µg/mL; in test [9] it was 8 µg/mL; in test [11], 8 µg/mL. In test [12], this molecule returned an MIC of 8 µg/mL. The “inhibition zone (IZ)” value in [2] is 21 mm; in test [5] it was 23 mm; in test [7] it was 25 mm; in test [8] it was 18 mm; in [10] it was 18 mm; in test [13] it was 29 mm. The “inhibition zone (IZ)” value in [14] came out at 20 mm.
As to `CC1(C)S[C@@H]2[C@H](NC(=O)[C@H](N)c3ccc(O)cc3)C(=O)N2[C@H]1C(=O)O` [AMOXICILLIN], the MIC was found to be 20 µg/mL (≈ 54.7 µM) in test [4], 18 µg/mL (≈ 49.3 µM) in test [6], 23 µg/mL (≈ 62.9 µM) in test [9] and 24 µg/mL (≈ 65.7 µM) in [11]. Besides, the “inhibition zone (IZ)” value stood at 11 mm in test [7], 7 mm in [8], 8 mm in [10] and 8 mm in test [14].
On to `COC(=O)Nc1nc2ccccc2[nH]1` [CARBENDAZIM], for which the values for the MIC in [1], in [3] and in test [12] were 26 µg/mL (≈ 136 µM), 22 µg/mL (≈ 115 µM) and 25 µg/mL (≈ 131 µM), respectively. Moreover, the “inhibition zone (IZ)” value in test [2] is listed as 7 mm; in [5], 10 mm; in test [13], 12 mm.
